In brackets after ≈: the same amount, converted by molar mass. Activity calls are given as the source filed them. No cut-off for these calls is given here. Peptide text beside a SMILES is read from it. * marks the point of attachment. X1 = CCN(CC)c1ccc2cc(-n3cc(CCC(=O)*)nn3)c(=O)oc2c1; Pent4ynoyl = C#CCCC(=O)*
Key:
[1] = system: Cryptococcus gattii species complex; experiment: Antifungal activity against Cryptococcus gattii ICB 181 after 72 hrs by microdilution method; type: functional, Cryptococcus bacillisporus; details: ICB 181, 72 h
Method in brief: (§1)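 Broth microdilution susceptibility per CLSI M27-A3; MIC reported in […]. Panel includes C. gattii strains (one fluconazole-resistant, L27/01F) and C. neoformans ATCC strains; fluconazole run as reference drug.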

[2] = system: Cryptococcus gattii species complex; experiment: Antifungal activity against Cryptococcus gattii L135/03 after 72 hrs by microdilution method; type: functional, Cryptococcus bacillisporus; details: L135/03, 72 h; method in brief: as §1
[3] = system: Cryptococcus gattii species complex; experiment: Antifungal activity against Cryptococcus gattii 196L/03 after 72 hrs by microdilution method; type: functional, Cryptococcus bacillisporus; details: 196L/03, 72 h; method in brief: as §1
[4] = system: Cryptococcus gattii species complex; experiment: Antifungal activity against Cryptococcus gattii 547/OTT after 72 hrs by microdilution method; type: functional, Cryptococcus bacillisporus; method in brief: as §1
[5] = system: Cryptococcus bacillisporus; experiment: Antifungal activity against Cryptococcus gattii ATCC 32608 after 72 hrs by microdilution method; type: functional; details: ATCC 32608, 72 h; method in brief: as §1
[6] = system: Cryptococcus gattii species complex; experiment: Antifungal activity against Cryptococcus gattii 1913ER after 72 hrs by microdilution method; type: functional, Cryptococcus bacillisporus; method in brief: as §1
[7] = system: Cryptococcus gattii species complex; experiment: Antifungal activity against Cryptococcus gattii L27/01 after 72 hrs by microdilution method; type: functional, Cryptococcus bacillisporus; details: L27/01, 72 h; method in brief: as §1
[8] = system: Cryptococcus gattii species complex; experiment: Antifungal activity against Cryptococcus gattii L28/02 after 72 hrs by microdilution method; type: functional, Cryptococcus bacillisporus; details: L28/02, 72 h; method in brief: as §1
[9] = system: Cryptococcus gattii species complex; experiment: Antifungal activity against Cryptococcus gattii LMM 818 after 72 hrs by microdilution method; type: functional, Cryptococcus bacillisporus; details: LMM 818, 72 h; method in brief: as §1
[10] = system: Cryptococcus gattii species complex; experiment: Antifungal activity against Cryptococcus gattii L24/01 after 72 hrs by microdilution method; type: functional, Cryptococcus bacillisporus; details: L24/01, 72 h; method in brief: as §1
[11] = system: Cryptococcus gattii species complex; experiment: Antifungal activity against Cryptococcus gattii 23/10993 after 72 hrs by microdilution method; type: functional, Cryptococcus bacillisporus; details: 23/10993, 72 h; method in brief: as §1
[12] = system: Cryptococcus gattii species complex; experiment: Antifungal activity against Cryptococcus gattii 29/10893 after 72 hrs by microdilution method; type: functional, Cryptococcus bacillisporus; details: 29/10893, 72 h; method in brief: as §1
[13] = system: Cryptococcus gattii species complex; experiment: Antifungal activity against fluconazole-resistant Cryptococcus gattii L27/01F after 72 hrs by microdilution method; type: functional, Cryptococcus bacillisporus
Method in brief: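 Broth microdilution susceptibility test following the CLSI M27-A3 standard; the MIC is reported in […]. Fluconazole is run in parallel as the reference drug across the C. gattii and C. neoformans strain panel.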

[14] = system: Cryptococcus neoformans; experiment: Antifungal activity against Cryptococcus neoformans ATCC 96806 after 72 hrs by microdilution method; type: functional; details: ATCC 96806, 72 h; method in brief: as §1
[15] = system: Cryptococcus neoformans; experiment: Antifungal activity against Cryptococcus neoformans ATCC 62066 after 72 hrs by microdilution method; type: functional; details: ATCC 62066, 72 h; method in brief: as §1
[16] = system: Cryptococcus neoformans; experiment: Antifungal activity against Cryptococcus neoformans ATCC 24067 after 72 hrs by microdilution method; type: functional; details: ATCC 24067, 72 h; method in brief: as §1
[17] = system: Cryptococcus neoformans; experiment: Antifungal activity against Cryptococcus neoformans ATCC 28957 after 72 hrs by microdilution method; type: functional; details: ATCC 28957, 72 h; method in brief: as §1
[18] = system: Cryptococcus gattii; experiment: Antifungal activity against Cryptococcus gattii ATCC 24065 after 72 hrs by microdilution method; details: ATCC 24065, 72 h
[19] = system: Cryptococcus bacillisporus; experiment: Induction of reactive oxygen species formation in Cryptococcus gattii ATCC 32608 at MIC after 0.5 to 1 hr by dichlorofluorescein diacetate probe-based fluorometric assay relative to control; type: functional, organism-based
Method in brief: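 Endogenous ROS in C. gattii ATCC 32608 cells treated at the compound's MIC, measured fluorometrically (signal proportional to ROS accumulation); untreated cells and compound alone measured for baseline; group differences tested statistically.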

[20] = Induction of reactive oxygen species formation after 0.5 to 1 hr by dichlorofluorescein diacetate probe-based fluorometric assay; type: physicochemical

Compound	MIC [1] [µM]	MIC [2] [µM]	MIC [3] [µM]	MIC [4] [µM]	MIC [5] [µM]	MIC [6] [µM]	MIC [7] [µM]	MIC [8] [µM]	MIC [9] [µM]	MIC [10] [µM]	MIC [11] [µM]	MIC [12] [µM]	MIC [13] [µM]	MIC [14] [µM]	MIC [15] [µM]	MIC [16] [µM]	MIC [17] [µM]	MIC [18] [µM]	Activity [19]	Activity [20]
CCN(CC)c1ccc2cc(N=[N+]=[N-])c(=O)oc2c1	> 990	> 990	> 990	> 990	> 990	> 990	> 990	> 990	> 990	> 990	> 990	> 990	> 990	> 990	> 990	> 990	> 990	> 990		
CCN(CC)c1ccc2cc(-n3cc(CCCO)nn3)c(=O)oc2c1	> 750	> 750	> 750	> 750	> 750	> 750	> 750	> 750	> 750	> 750	> 750	> 750	> 750	> 750	> 750	> 750	> 750	> 750	Active	
C#CCCC(=O)N[C@@H](CCCNC(=N)N)C(=O)N[C@@H](C)C(=O)N[C@@H](CCCCN)C(=O)N[C@@H](CCCNC(=N)N)C(=O)N[C@@H](CCCNC(=N)N)C(=O)N[C@@H](CCSC)C(=O)N[C@@H](CCC(N)=O)C(=O)N[C@@H](Cc1ccc(O)cc1)C(N)=O (Pent4ynoyl-RAKRRMQY-NH2)	> 220	> 220	> 220	> 220	> 220	> 220	> 220	> 220	> 220	> 220	> 220	> 220	> 220	> 220	> 220	> 220	> 220	> 220		
CCN(CC)c1ccc2cc(-n3cc(CCC(=O)N[C@@H](CCCNC(=N)N)C(=O)N[C@@H](C)C(=O)N[C@@H](CCCCN)C(=O)N[C@@H](CCCNC(=N)N)C(=O)N[C@@H](CCCNC(=N)N)C(=O)N[C@@H](CCSC)C(=O)N[C@@H](CCC(N)=O)C(=O)N[C@@H](Cc4ccc(O)cc4)C(N)=O)nn3)c(=O)oc2c1 (X1-RAKRRMQY-NH2)	90 (≈ 130 µg/mL)	40 (≈ 57.8 µg/mL)	40 (≈ 57.8 µg/mL)	40 (≈ 57.8 µg/mL)	90 (≈ 130 µg/mL)	180 (≈ 260 µg/mL)	40 (≈ 57.8 µg/mL)	90 (≈ 130 µg/mL)	180 (≈ 260 µg/mL)	90 (≈ 130 µg/mL)	180 (≈ 260 µg/mL)	90 (≈ 130 µg/mL)	90 (≈ 130 µg/mL)	90 (≈ 130 µg/mL)	90 (≈ 130 µg/mL)	90 (≈ 130 µg/mL)	90 (≈ 130 µg/mL)	180 (≈ 260 µg/mL)	Active	Not Active
OC(Cn1cncn1)(Cn1cncn1)c1ccc(F)cc1F [FLUCONAZOLE]	50 (≈ 15.3 µg/mL)	50 (≈ 15.3 µg/mL)	100 (≈ 30.6 µg/mL)	100 (≈ 30.6 µg/mL)	50 (≈ 15.3 µg/mL)	50 (≈ 15.3 µg/mL)	100 (≈ 30.6 µg/mL)	100 (≈ 30.6 µg/mL)	100 (≈ 30.6 µg/mL)	50 (≈ 15.3 µg/mL)	50 (≈ 15.3 µg/mL)	30 (≈ 9.19 µg/mL)	420 (≈ 129 µg/mL)	150 (≈ 45.9 µg/mL)	30 (≈ 9.19 µg/mL)	20 (≈ 6.13 µg/mL)	3 (≈ 0.919 µg/mL)	10 (≈ 3.06 µg/mL)		
H-RAKRRMQY-NH2	> 230	> 230	> 230	> 230	> 230	> 230	> 230	> 230	> 230	> 230	> 230	> 230	> 230	> 230	> 230	> 230	> 230	> 230		

— ChEMBL document CHEMBL3425414, “Synthesis of a New Peptide-Coumarin Conjugate: A Potential Agent against Cryptococcosis” (ACS Med Chem Lett, 2015)
